From PubChem
This is a sample that favours compounds with a hit; in the whole collection about 1.5% have one here.
Arrestin-AP2 inh: human beta-arrestin and AP2 interaction inhibition. FITC-arrestin peptide / GST-AP2 beads, flow cytometry; AP2 beta2 appendage carries R879A mutation. inhibition, % at 10 µM. 340,000 tested, 0.31% active. AID 504490;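 active = inhibition above a set limit, near 3 SD of compounds lacking own fluorescence, cut at about 54% in these data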
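System: GST-AP2 R879A glutathione beads | Also added: FITC-arrestin peptide, 50 nM | Times: 12 min plus 1 h, RT | Signal: Bead flow cytometry, FITC channel | Buffer or medium: PBS with 0.05% Tween 20 and 0.1% BSA | Read-out basis: Percent drop in bead-associated FITC signal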
DSG3 Ab inh: human desmoglein-3 autoantibody binding inhibition. P32926. DSG3-coupled beads, scFv-anti-DSG3-GFP binding, flow cytometry; stronger effect = lower value. binding (percent of control), % at 10 µM. 310,000 tested, 0.48% active;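 active = binding more than 3 SD below its plate's average and above zero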;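 also: hits lower antibody fragment binding to DSG3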
HDAC3 inh: blocks human histone deacetylase 3; recombinant HDAC3, fluorogenic peptide/trypsin coupled, fluorescence; inhibition, % at 8.3 µM; 320,000 tested, 0.15% active; AID 2718; in the data active = inhibition above about 26%, passing the limit was not always enough
T cell modulator: T cell immune modulators affecting CD8 T cell-vesicle binding; 330,000 tested, 0.068% active; response (vesicle binding), % at 7 µM; 2C CD8+ T cell-vesicle binding, flow cytometry; stronger effect = lower value;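 active = response, share of CD8 T cells binding vesicles, and their 90th percentile fluorescence all below set limits, cut at about 80% in these data, passing the limit was not always enough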;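 also: values below 100% mean blocked vesicle binding to the CD8+ T cells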
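Also added: QL9-peptide-loaded Drosophila micro-vesicles bearing Ld, ICAM-1 and B7-1; Test system: purified 2C TCR transgenic mouse naive CD8+ T cells; Measured by: cytometric PE anti-B7-1 and Alexa647 anti-CD8 signals after 1% paraformaldehyde fixation; Timing: binding step 1.5 h, 37 °C, antibody labelling 20 min, ice.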
LANA-H2B inh: blocks KSHV LANA binding to histone H2A/H2B | AID 2629 | inhibition, % (no concentration beside the values) | 320,000 tested, 0.6% active | cell-free LANA-H2A/H2B peptide, fluorescence polarization | Q9QR71; in the data active = inhibition mostly above about 10%, no sharp cut-off; inactive = mostly below about 6.7%
Target sequence (Q9QR71 whole entry, looked up): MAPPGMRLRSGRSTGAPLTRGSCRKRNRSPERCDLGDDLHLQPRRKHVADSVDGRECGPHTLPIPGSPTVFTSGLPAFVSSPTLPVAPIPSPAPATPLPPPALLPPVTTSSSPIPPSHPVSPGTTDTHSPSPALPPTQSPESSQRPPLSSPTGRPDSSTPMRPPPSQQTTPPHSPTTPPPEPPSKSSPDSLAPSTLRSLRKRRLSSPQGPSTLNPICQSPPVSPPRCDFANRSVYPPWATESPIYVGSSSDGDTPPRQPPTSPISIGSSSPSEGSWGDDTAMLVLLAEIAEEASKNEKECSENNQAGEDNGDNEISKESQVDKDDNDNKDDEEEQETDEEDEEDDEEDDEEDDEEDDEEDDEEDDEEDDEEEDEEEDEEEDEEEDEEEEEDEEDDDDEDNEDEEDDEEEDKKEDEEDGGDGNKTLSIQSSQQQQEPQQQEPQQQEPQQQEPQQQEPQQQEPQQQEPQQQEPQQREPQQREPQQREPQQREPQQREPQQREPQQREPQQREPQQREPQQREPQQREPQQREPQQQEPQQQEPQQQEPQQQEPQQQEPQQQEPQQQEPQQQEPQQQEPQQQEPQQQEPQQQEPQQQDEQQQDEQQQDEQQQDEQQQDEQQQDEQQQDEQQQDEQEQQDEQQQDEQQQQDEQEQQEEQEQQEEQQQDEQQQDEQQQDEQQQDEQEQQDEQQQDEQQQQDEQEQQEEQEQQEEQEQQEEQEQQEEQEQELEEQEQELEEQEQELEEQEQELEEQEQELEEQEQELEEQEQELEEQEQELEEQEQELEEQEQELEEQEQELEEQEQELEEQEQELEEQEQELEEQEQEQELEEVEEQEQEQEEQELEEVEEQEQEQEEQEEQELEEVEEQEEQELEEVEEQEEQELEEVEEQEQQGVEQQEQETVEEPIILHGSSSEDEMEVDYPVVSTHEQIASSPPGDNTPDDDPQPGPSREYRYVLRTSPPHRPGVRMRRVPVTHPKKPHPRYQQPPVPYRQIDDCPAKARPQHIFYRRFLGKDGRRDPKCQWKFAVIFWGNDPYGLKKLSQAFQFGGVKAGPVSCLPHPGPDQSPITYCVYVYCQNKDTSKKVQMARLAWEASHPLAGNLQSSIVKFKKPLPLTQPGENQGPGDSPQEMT
Numbers stand for hits; ! = not active in a repeat.

What do the screens show for `O=C(Cc1ccc2ccccc2c1)Nc1ccccc1Br`?
Arrestin-AP2 inh: inactive; DSG3 Ab inh: 87; HDAC3 inh: inactive; T cell modulator: inactive; LANA-H2B inh: 39

What do the screens show for `Cc1ccc(C(=O)Nc2ccc3c(c2)C(=O)N(CC2CCCO2)C3=O)cc1` (stereo not drawn)?
Arrestin-AP2 inh: inactive; HDAC3 inh: inactive; T cell modulator: 65; LANA-H2B inh: inactive

What do the screens show for `O=C(Nc1nc(-c2cc3ccccc3o2)cs1)c1ccc(S(=O)(=O)N2CCCC2)cc1`?
Arrestin-AP2 inh: inactive; DSG3 Ab inh: inactive; HDAC3 inh: inactive; T cell modulator: inactive; LANA-H2B inh: inactive

How did COc1ccc2cc(C#N)c(SCC(=O)N3CC(=O)Nc4ccccc43)nc2c1 do in these assays?
Arrestin-AP2 inh: inactive; DSG3 Ab inh: 69.2; HDAC3 inh: inactive; T cell modulator: inactive; LANA-H2B inh: inactive

Results for COc1ccc(CNC(=O)Cn2c(=O)n(CC(=O)N3CCCCC3)c(=O)c3sccc32)cc1 ?
Arrestin-AP2 inh: inactive; DSG3 Ab inh: inactive; HDAC3 inh: inactive; T cell modulator: inactive; LANA-H2B inh: inactive

Results for C[C@H](CO)N1C[C@H](C)[C@@H](CN(C)C)Oc2c(NC(=O)CCCCCC(=O)Nc3ccccc3N)cccc2C1=O ?
Arrestin-AP2 inh: inactive; DSG3 Ab inh: inactive; HDAC3 inh: 67; T cell modulator: inactive; LANA-H2B inh: inactive

How did CCOc1ccc(NC(=O)N(c2ccccc2)c2ccccc2)cc1 do in these assays?
Arrestin-AP2 inh: inactive; DSG3 Ab inh: inactive; HDAC3 inh: inactive; T cell modulator: inactive; LANA-H2B inh: inactive

Results for C[C@@H]1C[C@H]2[C@@H]3CCC4=CC(=O)C=C[C@]4(C)[C@@]3(F)[C@@H](O)C[C@]2(C)[C@@]1(O)C(=O)COP(=O)(O)O ?
Arrestin-AP2 inh: inactive; DSG3 Ab inh: inactive; HDAC3 inh: inactive; T cell modulator: inactive; LANA-H2B inh: 46.7!

What do the screens show for `CCOC(=O)c1ccc(N/C=C/C(=O)c2ccc(OC)c(OC)c2)cc1`?
Arrestin-AP2 inh: inactive; DSG3 Ab inh: inactive; HDAC3 inh: inactive; T cell modulator: inactive; LANA-H2B inh: inactive

How did CCCCCCN1C=CC=C/C1=C/C=C(C#N)C#N do in these assays?
Arrestin-AP2 inh: inactive; DSG3 Ab inh: inactive; HDAC3 inh: inactive; T cell modulator: inactive; LANA-H2B inh: 10

Results for CSc1nc2nccc(-c3ccc4c(c3)OCO4)n2n1 ?
Arrestin-AP2 inh: inactive; DSG3 Ab inh: 104; HDAC3 inh: inactive; T cell modulator: inactive; LANA-H2B inh: inactive

Results for COCC1CCN(C(=O)C2CCC(=O)N(Cc3cccc(F)c3)C2)CC1 (stereo not drawn) ?
Arrestin-AP2 inh: inactive; DSG3 Ab inh: inactive; HDAC3 inh: inactive; T cell modulator: inactive; LANA-H2B inh: inactive

How did CCn1c(SCC(=O)n2c(C)c(C)c3ccccc32)nnc1-c1ccco1 do in these assays?
Arrestin-AP2 inh: inactive; DSG3 Ab inh: 79; HDAC3 inh: inactive; T cell modulator: inactive; LANA-H2B inh: inactive

Results for CN(CCC#N)C(=O)COC(=O)C1c2ccccc2Oc2ccccc21 ?
Arrestin-AP2 inh: inactive; DSG3 Ab inh: inactive; HDAC3 inh: inactive; T cell modulator: inactive; LANA-H2B inh: inactive

Results for O=S(=O)(NC(CO)Cc1ccccc1)c1ccc(Br)cc1F (stereo not drawn) ?
Arrestin-AP2 inh: inactive; DSG3 Ab inh: inactive

How did C/C(=N\Nc1ccc(S(N)(=O)=O)cc1[N+](=O)[O-])c1ccccc1O do in these assays?
Arrestin-AP2 inh: inactive; DSG3 Ab inh: 71.6; HDAC3 inh: inactive; T cell modulator: inactive; LANA-H2B inh: inactive

Results for CSc1cccc(NC(=O)CCNS(=O)(=O)c2ccc3[nH]c(=O)oc3c2)c1 ?
Arrestin-AP2 inh: inactive; DSG3 Ab inh: inactive; HDAC3 inh: inactive; T cell modulator: inactive; LANA-H2B inh: inactive

How did CCC[C@H]1CN(c2ccc(Br)cc2)C(=O)[C@@H]1CC(=O)NC do in these assays?
DSG3 Ab inh: inactive

What do the screens show for `Cc1nnc(NC(=O)c2ccc(-c3ccc(Cl)cc3)o2)s1`?
Arrestin-AP2 inh: inactive; DSG3 Ab inh: 22.3; HDAC3 inh: inactive; T cell modulator: inactive; LANA-H2B inh: inactive

Results for CCCOc1ccc(C2C(C(=O)c3ccc(C)o3)=C(O)C(=O)N2Cc2ccco2)cc1 (stereo not drawn) ?
Arrestin-AP2 inh: inactive; DSG3 Ab inh: inactive; HDAC3 inh: inactive; T cell modulator: inactive; LANA-H2B inh: inactive

What do the screens show for `O=C(N/N=C/c1cccs1)C(=O)N1CCCC1`?
Arrestin-AP2 inh: inactive; DSG3 Ab inh: inactive; HDAC3 inh: inactive; T cell modulator: inactive; LANA-H2B inh: 15

Results for COC(=O)c1ccc(OCC(=O)NCCC2=CCCCC2)c(OC)c1 ?
Arrestin-AP2 inh: inactive; DSG3 Ab inh: inactive; HDAC3 inh: inactive; T cell modulator: inactive; LANA-H2B inh: inactive

How did CN(C)c1ccc(C#Cc2ccc3cc(CCCO)oc(=O)c3c2)cc1 do in these assays?
Arrestin-AP2 inh: inactive; DSG3 Ab inh: 84; HDAC3 inh: inactive; T cell modulator: inactive; LANA-H2B inh: inactive

How did COc1ccc(CNC(=O)C2=CC(c3ccc(OC)c(OC)c3)=NS(=O)(=O)N2C)cc1 do in these assays?
Arrestin-AP2 inh: inactive; DSG3 Ab inh: inactive; HDAC3 inh: inactive; T cell modulator: inactive; LANA-H2B inh: inactive

Results for C=CCN1C(=O)c2ccccc2Sc2ccc(C(=O)NCC(OC)OC)cc21 ?
Arrestin-AP2 inh: inactive; DSG3 Ab inh: inactive; HDAC3 inh: inactive; T cell modulator: inactive; LANA-H2B inh: inactive

Results for O=C(O)CC1S/C(=N/N=C/c2ccccn2)NC1=O (stereo not drawn) ?
Arrestin-AP2 inh: inactive; DSG3 Ab inh: inactive; HDAC3 inh: inactive; T cell modulator: inactive; LANA-H2B inh: 24

Results for C[C@H](CO)N1C[C@H](C)[C@@H](CN(C)S(=O)(=O)c2ccccc2)Oc2ccc(NC(=O)Nc3ccc(C(F)(F)F)cc3)cc2C1=O ?
Arrestin-AP2 inh: inactive; DSG3 Ab inh: inactive; HDAC3 inh: inactive; T cell modulator: inactive

Results for CCCNC(=O)CCn1nc(-c2ccc(Cl)cc2)c2ccccc2c1=O ?
Arrestin-AP2 inh: inactive; DSG3 Ab inh: 79.8; HDAC3 inh: inactive; T cell modulator: inactive; LANA-H2B inh: inactive

How did CCN(CC(=O)Nc1c(F)cccc1F)C(=O)CCNC(=O)c1ccc([N+](=O)[O-])cc1 do in these assays?
Arrestin-AP2 inh: inactive; DSG3 Ab inh: inactive; HDAC3 inh: inactive; T cell modulator: inactive; LANA-H2B inh: inactive

Results for COc1ccc2nc(NC(=O)c3sc4nc(C)cc(C)c4c3N)sc2c1 ?
Arrestin-AP2 inh: inactive; DSG3 Ab inh: 74; HDAC3 inh: inactive; T cell modulator: inactive; LANA-H2B inh: inactive

How did Cc1c(C(=O)Nc2ccc(F)cc2)cn2c(nc3ccccc32)c1C#N do in these assays?
Arrestin-AP2 inh: inactive; DSG3 Ab inh: inactive; HDAC3 inh: inactive; T cell modulator: inactive; LANA-H2B inh: 97

Results for CCCN(CC(=O)Nc1ccccc1OC)C(=O)CCNC(=O)c1ccccc1OC ?
Arrestin-AP2 inh: inactive; DSG3 Ab inh: inactive; HDAC3 inh: inactive; T cell modulator: inactive; LANA-H2B inh: 41.4

Results for COc1ccc2ccccc2c1/C=N\NC(=O)c1ccc(C)s1 ?
Arrestin-AP2 inh: inactive; DSG3 Ab inh: inactive; HDAC3 inh: inactive; T cell modulator: inactive; LANA-H2B inh: inactive

How did CCCOc1cccc(C(=O)Nc2ccc(Br)cc2F)c1 do in these assays?
Arrestin-AP2 inh: inactive; DSG3 Ab inh: 61.7; HDAC3 inh: inactive; T cell modulator: inactive; LANA-H2B inh: inactive
